# Assay outcomes as filed in PubChem BioAssay.
# This is a sample that favours compounds with a hit; in the whole collection about 5.7% have one here.
# Mdm2 MdmX PPI: inhibitors of human Mdm2-MdmX association, primary screen, cell-based, luminescence, split luciferase, SaOS-2, uHTS | Protein Mdm4 (Homo sapiens) + E3 ubiquitin-protein ligase Mdm2 (Homo sapiens), … | SaOS-2 split-luciferase Mdm2/MdmX complementation | inhibition, % at 8 µM | 330,000 tested, 3% active | AID 485346, 2010;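 active = inhibition of at least 50% at 8 µM in the primary screen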
# Calb FLC: C. albicans growth inhibition with fluconazole, primary screen, CaCi-2 strain, Alamar Blue fluorescence; C. albicans CaCi-2 (fluconazole-resistant clinical isolate) + fluconazole, 48 h; 300,000 tested, 0.57% active; AID 1979, 2009; growth inhibition, % (no concentration beside the values);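 active = growth inhibition above about 58% in most replicates, limit read from the data, passing the limit was not always enough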;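 also: all wells also contain fluconazole at 8 µg/ml as a sub-toxic cotreatment; 0% = median of DMSO wells and 100% = median of geldanamycin control wells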
# T cruzi repl: inhibitors of intracellular T. cruzi growth, primary screen, luminescence, NIH3T3 host cells; T. cruzi beta-gal in NIH3T3, 90 h; inhibition, % (test concentration not listed); 300,000 tested, 1.4% active;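 active = mean inhibition across valid replicates above about 55%, limit read from the data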;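 also: signal also drops with host cell toxicity which is not excluded here; 0% = plate median of DMSO wells and 100% = zero luminescence signal; higher percent means less beta-gal luminescence so fewer parasites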
#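 Assay system: NIH/3T3 host cells with β-galactosidase reporter T. cruzi; input: 5,000 host fibroblasts per well; compound: single 50 nL compound addition per well in DMSO; timing: ≥90 h infection period, 3 h prior cell attachment; measured by: GalScreen β-gal luminescence, detergent lysis, 60 min; evaluation: percent inhibition of parasite-derived β-gal signal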
# SKKanGAS inh: S. pyogenes SKKanGAS growth inhibitors in kanamycin, primary screen, streptokinase expression inhibitor project, SKKanGAS strain, BacTiter-Glo luminescence; 300,000 tested, 1.3% active; 6 h; inhibition, % at 7.5 µM;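 active = mean replicate score, as percent of positive control median, at least 50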;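 also: strain carries kanamycin resistance gene driven by streptokinase promoter and grows in 40 µg/ml kanamycin; loss of luminescence reflects streptokinase promoter inhibition or plain growth inhibition; 0% = median of DMSO wells and 100% = positive control at its reference dose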
# Beta apoptosis: inhibitors of cytokine-induced beta cell apoptosis, primary screen, luminescence; AID 435005, 2010; 300,000 tested, 0.8% active; INS-1E cytokine-induced death, ATP luminescence, 48 h; percent of positive-control rescue, neutral wells zero; protection from apoptosis, % (concentration not given with the values);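 active = Every replicate reaches about 75%, or at least half do and their mean reaches it too, limit read from the data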;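 also: 0% = cytokine-treated negative control wells and 100% = positive control rescue; higher means more ATP so stronger rescue from cytokine killing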
# CSC inhib: cancer stem cell viability inhibitors, primary screen, luminescence; cancer stem cell-like cells viability; inhibition, % at 7.5 µM; 300,000 tested, 1.1% active; AID 2717, 2010; in the data active = inhibition above about 75%; tested in HMLE shEcad cells
# An asterisk follows results filed as active; ? = inconclusive; nt = no result shown.
SMILES,Mdm2 MdmX PPI,Calb FLC,T cruzi repl,SKKanGAS inh,Beta apoptosis,CSC inhib
CCC(C)Sc1ccc(-c2nc3ccc(C)cn3c2NCc2ccccc2)cc1 (configuration not stated),-32,nt,nt,nt,nt,nt
COc1ccc(NC(=S)NC(NC(=O)c2cccc3ccccc23)C(Cl)(Cl)Cl)c([N+](=O)[O-])c1 (configuration not stated),30,-5,68*,13,7,39
COc1ccc(C=O)cc1OC(=O)N1CCOCC1,8,-2,-4,1,-7,-13
CCN(C(=O)COC(=O)c1cc([N+](=O)[O-])ccc1N1CCOCC1)C1CCS(=O)(=O)C1 (configuration not stated),-4,8,-6,-3,4,-6
C=CC[n+]1c(-c2ccc(OCC)cc2)csc1NNC(=O)Nc1ccccc1,10,7,21,18,99*,?
O=C(Nc1nnc(-c2ccncc2)o1)c1ccccc1F,13,3,-7,-1,4,-1
Cc1cc(OCc2cccc(Cl)c2)c(C)cc1CN1CCOCC1,-24,-8,52,2,1,53
Cc1nc2ccccc2n1/N=C/c1ccc([N+](=O)[O-])s1,34,25,39,92*,109*,47
CC(C)CN1C(=O)C(=O)N(CC(=O)N2CCN(c3ccccc3)CC2)C1=O,16,5,19,19,-6,2
Cc1ccc(NC(=O)C2CCCN(C(=O)c3ccc(Cl)cc3)C2)cc1S(=O)(=O)N1CCOCC1 (configuration not stated),24,-6,62*,-2,4,-11
CC(=O)c1ccc(NC(=S)N2CCN(CCN3C(=O)c4cccc5cccc(c45)C3=O)CC2)cc1,28,-7,8,2,4,14
Cc1cccc(-c2nc(Nc3cccc(O)c3)c3ccccc3n2)c1,15,14,11,17,-5,81*
O=C1CC(C(F)(F)F)=NN1,3,-18,-20,0,-5,-8
O=C(NNc1ccc([N+](=O)[O-])cc1)c1ccccc1Cl,-3,92*,-4,5,-1,4
CCCN1CCN(C(=O)C(NC(=O)c2ccco2)C(C)C)CC1 (configuration not stated),6,3,-4,2,-24,-2
COc1ccc(-c2ccc([C@H]3[C@H]4C=CC[C@@H](C)[C@@H]4C(=O)N3Cc3ccccc3)c(F)c2)cc1C,29,4,17,28,2,36
COc1ccc(/C=N/NC(=O)c2ccn[nH]2)cc1COc1ccc([N+](=O)[O-])c(C)c1,24,7,2,19,nt,12
CCOC(=O)Nc1ccc2c(c1)nc(CN1CCCCC1)n2C,10,35,-2,14,1,-4
O=C(O)C(Cc1ccccc1)N=C(NS(=O)(=O)c1ccccc1)c1ccccc1 (configuration not stated),3,nt,nt,nt,4,-17
C=CCN(CC=C)S(=O)(=O)c1ccc(C(=O)Nc2nnc(COC)o2)cc1,11,114*,-27,4,1,16
CC1CN(C(=O)CCCN2C(=O)c3ccccc3C2=O)CC(C)O1 (configuration not stated),15,10,1,-1,nt,nt
CN(C)CCCN(C(=O)c1ccco1)c1nc(-c2ccc(Cl)cc2)cs1,37,1,57*,17,1,2
Clc1ccccc1/C=N/Nc1cc(N2CCOCC2)ncn1,-2,-2,0,-4,-4,-3
COc1cccc(-c2c3c([nH]c(=O)c2C#N)CCc2cc(OC)ccc2-3)c1,34,1,-3,5,10,-4
CNC(=O)c1[nH]cnc1C(=O)N[C@@H](Cc1ccccc1)C(=O)OC(C)(C)C,11,5,0,3,0,nt
SMILES,Mdm2 MdmX PPI,Calb FLC,T cruzi repl,SKKanGAS inh,Beta apoptosis,CSC inhib
COc1ccc(C(=O)CN2C(=O)c3ccccc3C2=O)cc1,30,2,-21,17,-6,-8
Cc1cc(C)cc(NS(=O)(=O)c2ccc3c(c2)c(=O)n(C)c(=O)n3C)c1,39,-3,1,4,8,102*
FC(F)(F)c1cc(N2CCN(Cc3ccccc3)CC2)c2ccccc2n1,36,-7,16,50*,10,41
CCN1C/C(=C/c2ccc(N3CCOCC3)cc2)C(=O)/C(=C/c2ccc(N3CCOCC3)cc2)C1,nt,1,-6,1,6,103*
O=C(/C=C/c1ccccc1)NNc1ccc(Cl)cc1,-1,97*,9,0,3,96*
COc1ccc(-c2cc(=O)oc3cc(OCC(=O)c4cccc([N+](=O)[O-])c4)ccc23)cc1,nt,-2,33,11,nt,nt
COC(=O)c1c[nH]n2c(=O)c(Cc3ccc(F)cc3Cl)c(C)nc12,-16,97*,-4,4,-1,2
COc1ccc(C2CC(c3ccccc3)=NN2c2ccc(S(N)(=O)=O)cc2)cc1 (configuration not stated),42,53,57*,?,6,-14
O=C(Nc1cc(C(F)(F)F)ccc1N1CCCCC1)c1ccco1,15,-3,-1,7,-1,-5
CCN1CCCc2cc(CN(CCN3CCOCC3)C(=S)Nc3ccccc3OC)ccc21,12,1,57*,0,-1,-11
O=C(NCCCn1ccnc1)c1sc2cccc(F)c2c1Cl,12,4,64*,-12,4,nt
O=C(Nc1nc(-c2ccccc2)cs1)C1CCCN(S(=O)(=O)c2cccc([N+](=O)[O-])c2)C1 (configuration not stated),42,-19,74*,13,nt,2
Cc1cccc(Sc2nc(-c3ccccc3)ncc2C(=O)O)c1,8,109*,11,-20,-2,15
Cc1cccc(Oc2coc3cc(O)ccc3c2=O)c1,-48,5,-20,0,-6,5
COc1ccc(C(=O)c2coc3c2C(=O)C(=O)c2ccccc2-3)cc1,-3,45,-9,58*,5,51
Cc1ccc(N=Cc2c(O)n(-c3nccs3)c(=O)c3ccccc23)cc1,3,15,3,0,4,11
C/C(=N\Nc1nc(C(C)(C)C)cs1)c1ccc(O)cc1,-24,3,22,5,5,13
CC1=NN2C(=N)/C(=C\c3cc(C)n(-c4cccc(C)c4)c3C)C(=O)N=C2S1,16,-15,-1,36,nt,4
CCOc1ccc(C(=O)Nc2c(C(=O)N3CCC(N4CCCCC4)CC3)oc3ccccc23)cc1,11,1,58*,-3,-4,21
